PG9 binder – binders of HIV-1 gp120 antibody PG9, primary screen, biochemical, TR-FRET; TR-FRET gp120-PG9 antibody binding; inhibition, % at 6.7 µM; 0.43% of 360,000 active; in the data active = inhibition above about 8.5%
NR2E3 ag-1 – NR2E3 agonists in two-hybrid cells, primary screen, cell-based, luminescence, CHO-S, Gal4-NCOR/VP16-NR2E3; Photoreceptor-specific nuclear receptor (Homo sapiens), Q9Y5X4; luciferase; inhibition of corepressor binding, % at 3.98 µM; 0.35% of 360,000 active; AID 602229, 2012;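 active = inhibition above the mean of all tested compounds plus 3 SD, cut at about 70% in these data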;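 also: 0% = DMSO with NR2E3 transfected cells and 100% = cells lacking NR2E3 construct; higher means lower luciferase signal from less NR2E3 corepressor binding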
Target sequence (Q9Y5X4 whole entry, looked up, the tested form may be a part): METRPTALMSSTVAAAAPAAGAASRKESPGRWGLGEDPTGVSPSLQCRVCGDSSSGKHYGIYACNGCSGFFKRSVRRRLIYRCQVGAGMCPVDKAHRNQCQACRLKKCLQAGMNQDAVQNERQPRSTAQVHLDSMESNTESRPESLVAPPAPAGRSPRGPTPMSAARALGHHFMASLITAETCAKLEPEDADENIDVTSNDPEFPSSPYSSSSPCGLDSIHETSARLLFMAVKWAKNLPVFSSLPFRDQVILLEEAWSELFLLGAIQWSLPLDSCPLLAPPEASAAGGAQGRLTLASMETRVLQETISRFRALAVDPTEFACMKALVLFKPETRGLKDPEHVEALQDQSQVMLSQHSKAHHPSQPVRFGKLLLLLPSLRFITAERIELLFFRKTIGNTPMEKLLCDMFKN
NR2E3 ag-2 – inhibitors of NR2E3-RetCOR corepressor binding, primary screen, NR2E3 agonist project, biochemical, TR-FRET, GST-NR2E3, biotin-RetCOR | 1536-well | inhibition of corepressor binding, % at 4.78 µM | 0.12% of 320,000 active | AID 2300, 2010;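 active = percent inhibition above the cutoff of mean plus 3 SD of all tested compounds, set per screening campaign, cut at about 20% in these data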;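 also: 0% = DMSO wells and 100% = biotin wells as full block of FRET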
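Material: NR2E3–RetCOR corepressor complex / Amount: 1.35 nM GST-NR2E3 / Medium: Tris pH 7.5 / Compound: single nominal compound dose of 4.8 µM / Incubation: 5 h at 4 °C / Technique: TR-FRET, Eu(K)-anti-GST donor, streptavidin-D2 acceptor, ex 340, em 617/671 nm / Read-out basis: percent loss of FRET ratio relative to control wells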
MC4R barr agon – MC4R agonists recruiting beta-arrestin, primary screen, cell-based, luminescence, agonist arm of biased-ligand search. AID 540308, 2011. 0.98% of 360,000 active. activation, % at 8.9 µM. Melanocortin receptor 4 (Homo sapiens), P32245. U2OS MC4R beta-arrestin complementation; percent of melanotan II response, DMSO zero;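 active = activation above a per-plate cutoff, the mean activation of sample wells on that plate plus 3 SD, cut at about 8% in these data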
MC4R antagonist – MC4R antagonists of cAMP signaling, primary screen, cell-based, TR-FRET, antagonist arm of biased-ligand search | Melanocortin receptor 4 (Homo sapiens), P32245 | MC4R-expressing cells, MTII-stimulated cAMP, LANCE TR-FRET | inhibition, % at 6.5 µM | 0.48% of 360,000 active | AID 540295, 2011;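 active = inhibition above its plate's cutoff, the mean of tested wells on that plate plus 3 SD, cut at about 29% in these data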;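 also: 0% = Melanotan II alone and 100% = Melanotan II plus saturating MCL0020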
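System – human MC4R-expressing U2OS cells · Also added – Melanotan II · Dosing – one concentration, 6.5 µM nominal · Timing – 30-min compound, 1-h challenge, 1-h detection, room temperature · Measured by – Eu-cAMP/anti-cAMP TR-FRET, emission 671 nm · Replicates – singlicate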
Rev-erbA mod – modulators of Rev-erb alpha DNA binding, primary screen, biochemical, FITC-DNA, fluorescence polarization, uHTS; Nuclear receptor subfamily 1 group D member 1 (Homo sapiens), P20393; Rev-erbα–FITC-DNA binding, 90 min; activity, % at 10 µM; 0.79% of 370,000 active; AID 1259318, 2017;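 active = activity above about 14%, limit read from the data; passing the limit was not always enough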;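 also: 0% = DMSO wells with 35 nM protein and 100% = DMSO wells with 750 nM protein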
The depositor's hits bear a star. Shown are actives, neighbours in structure and some others; about 2.7% of the full set was active somewhere.

COc1ccccc1N1CCN(C(=O)CN(C)S(=O)(=O)c2ccc(C)cc2)CC1 was read as PG9 binder 1, NR2E3 ag-1 -24, MC4R barr agon -2, MC4R antagonist 2 and Rev-erbA mod -5.
Screening O=C(Nc1cnn(Cc2ccc(Cl)cc2Cl)c1)c1noc2c1CCCC2 returned PG9 binder 0, NR2E3 ag-1 -62, NR2E3 ag-2 -2, MC4R barr agon 3, MC4R antagonist 4 and Rev-erbA mod -9.
For O=C1C(Cc2ccccc2)S/C(=N/N=C/c2ccco2)N1c1ccccc1 (centres undefined) the results were PG9 binder 1, NR2E3 ag-1 -3, NR2E3 ag-2 6, MC4R barr agon 8.4*, MC4R antagonist 7 and Rev-erbA mod 0.
Screening COc1ccc([C@H](C#Cc2ccccc2)CC(=O)O)cc1OC1CCCC1 returned Rev-erbA mod -6.
Cc1ccc(NC(=O)COC(=O)C2CSC3(C)CCC(=O)N23)cc1S(=O)(=O)N1CCOCC1 (centres undefined) was read as PG9 binder 0, NR2E3 ag-1 1, NR2E3 ag-2 2, MC4R barr agon -1, MC4R antagonist 2 and Rev-erbA mod 4.
`Cc1ccc(C)n1-c1cccc(C(=O)O)c1` gave NR2E3 ag-2 33*.
`COc1ccc(CCNc2oc(COc3ccc(F)cc3)nc2C#N)cc1` gave PG9 binder 0, NR2E3 ag-1 -15, NR2E3 ag-2 3, MC4R barr agon 3, MC4R antagonist 1 and Rev-erbA mod 0.
`O=C(NCc1ccc(Cl)cc1)c1ccc(CS(=O)Cc2cccc(Cl)c2)o1` (centres undefined) gave PG9 binder -3, NR2E3 ag-1 8, NR2E3 ag-2 -2, MC4R barr agon -1, MC4R antagonist 7 and Rev-erbA mod 6.
Screening CCOC(=O)c1cnc(-n2nc(C)cc2C)nc1NCc1ccc2c(c1)OCO2 returned PG9 binder 4, NR2E3 ag-1 82*, NR2E3 ag-2 2, MC4R barr agon 1, MC4R antagonist 25 and Rev-erbA mod -12.
Screening O=C(Cn1c2[n+](c3ccc(C(F)(F)F)cc31)CCCCC2)Nc1ccc(Br)cc1 returned NR2E3 ag-1 20, NR2E3 ag-2 4, MC4R barr agon 1 and MC4R antagonist 30*.
CC(C)C[C@H]1CN(CCCC[C@H]2CNC(=O)C(=O)N2Cc2ccccc2)C(=O)C(=O)N1CCc1ccc(O)cc1 was read as PG9 binder 0, NR2E3 ag-1 -4 and Rev-erbA mod -6.
COc1ccc(/C=C/C2=NC(=C\N(C)C)/C(=O)O2)cc1 was read as PG9 binder -7, NR2E3 ag-1 -55, NR2E3 ag-2 1, MC4R barr agon -1, MC4R antagonist -13 and Rev-erbA mod -4.
CCC(=O)NC(c1ccco1)c1cc(Cl)c2ccccc2c1O (centres undefined) was read as PG9 binder -1, NR2E3 ag-1 -6, NR2E3 ag-2 3, MC4R barr agon 0, MC4R antagonist 18 and Rev-erbA mod 1.
COc1ccc(/C=C/C(=O)NC(=S)Nc2ccccc2)cc1OC was read as PG9 binder -2, NR2E3 ag-1 -3, NR2E3 ag-2 -2, MC4R barr agon 9.1*, MC4R antagonist 16 and Rev-erbA mod 7.
`CC(=O)Nc1ccc(NC(=O)CCc2nc3sc4c(c3c(=O)[nH]2)CCCC4)cc1` gave PG9 binder -1, NR2E3 ag-1 14, NR2E3 ag-2 -1, MC4R barr agon -1, MC4R antagonist 11 and Rev-erbA mod -2.
Cc1ccc(S(=O)(=O)NN(Cc2ccccc2)Cc2ccccc2)cc1 was read as PG9 binder -1, NR2E3 ag-1 0, MC4R barr agon 8.8*, MC4R antagonist 0 and Rev-erbA mod -3.
O=C(Nc1ccc(N2CCOCC2)c(S(=O)(=O)Nc2ccccc2Cl)c1)c1ccc(=O)[nH]n1 was read as PG9 binder -1, NR2E3 ag-1 -5, MC4R barr agon -2, MC4R antagonist -20 and Rev-erbA mod 0.
COc1ccccc1/C=C\C=N\n1c(-c2ccc(Cl)cc2)n[nH]c1=S was read as PG9 binder -1, NR2E3 ag-1 17, NR2E3 ag-2 -4, MC4R barr agon 8.9*, MC4R antagonist 8 and Rev-erbA mod -4.
`COc1ccc(OCC(=O)Nc2cc(S(=O)(=O)N3CCCC3)ccc2Cl)cc1` gave PG9 binder 2, NR2E3 ag-1 6, MC4R barr agon 9.0*, MC4R antagonist -2 and Rev-erbA mod -4.
`C[C@@H]1CC[C@]2(C(=O)O)CC[C@]3(C)C(=CCC4[C@]56CC[C@@](O)(OC5)C(C)(C)C6CC[C@]43C)C2[C@H]1C` (some centres undefined) gave NR2E3 ag-1 94*, NR2E3 ag-2 -3, MC4R barr agon 1 and MC4R antagonist 20.
Screening O=S(=O)(Nc1cccnc1)c1ccc(C2CCCCC2)cc1 returned PG9 binder -1, NR2E3 ag-1 92*, NR2E3 ag-2 -1, MC4R barr agon -1, MC4R antagonist 2 and Rev-erbA mod -5.
For COC(=O)c1cccc(NC(=S)NCCC2=CCCCC2)c1 the results were PG9 binder 1, NR2E3 ag-1 91*, NR2E3 ag-2 4, MC4R barr agon 3, MC4R antagonist -2 and Rev-erbA mod 1.
Screening CCCOc1ccc(/C(O)=C2\C(=O)C(=O)N(CCCOC)C23C(=O)N(C)c2ccccc23)cc1 (centres undefined) returned PG9 binder 11*, NR2E3 ag-1 7, NR2E3 ag-2 16, MC4R barr agon 0, MC4R antagonist 6 and Rev-erbA mod 0.
For CC1(C)CC[C@]2(C(=O)O)CC[C@]3(C)C(=CCC4[C@]56CC[C@@](O)(OC5)C(C)(C)C6CC[C@]43C)C2C1 (some centres undefined) the results were PG9 binder -3, NR2E3 ag-1 -17, MC4R barr agon 3, MC4R antagonist 2 and Rev-erbA mod -5.
`COC(=O)c1sc(NC(=O)CSc2nnnn2-c2cccc(OC)c2)nc1C` gave PG9 binder 4, NR2E3 ag-1 -29, NR2E3 ag-2 6, MC4R barr agon 8.7*, MC4R antagonist 3 and Rev-erbA mod 8.

Source: PubChem BioAssay
